# Measurements pooled from the literature.
# Each line is one published result; the experiments were not run side by side.
# Cell line: MDA-MB-231
# Read-out: cell growth or viability
SMILES,technique,time,IC50 [µM]
Cc1ccc2nc(-c3ccc([N+](=O)[O-])cc3)n(Cc3ccccc3)c2c1,MTT,,8.11
C[C@@H]1C[C@@H](c2cccc(F)c2)c2c(cc3ccccn23)C(=O)O1 (racemic),resazurin,72 h,52.9
Oc1ccccc1-c1nc2ccccc2[nH]1,MTT,48 h,35.9
O=C1C[C@@H](c2ccc(O)cc2)Oc2cc(O)cc(O)c21,MTT,48 h,2.98
CC(=O)Nc1nc(C)c(-c2csc(Nc3ccccc3)n2)s1,MTT,72 h,15.7
CC(=O)O[C@H]1C(=O)[C@@]2(C)[C@H]([C@H](OC(=O)c3ccccc3)[C@]3(O)C[C@H](OC(=O)[C@H](O)[C@@H](NC(=O)c4ccccc4)c4ccccc4)C(C)=C1C3(C)C)[C@]1(OC(C)=O)CO[C@@H]1C[C@@H]2O,ATP luminescence,72 h,0.006
C[C@@H]1C[C@@H](c2ccc3c(c2)OCO3)c2c(cc3ccccn23)C(=O)O1 (racemic),resazurin,72 h,29.4
FC(F)(F)c1cccc(Nc2ncnc3ccc(NCc4ccccc4)cc23)c1,MTT,24 h,12.6
CCc1ccc(N2NC(=O)/C(=C/c3ccc(-c4ccc(S(=O)(=O)Nc5nccs5)cc4)o3)C2=O)cc1,MTT,48 h,65.2
Cc1ccc2nc(-c3c(F)cccc3Cl)[nH]c2c1,MTT,48 h,34.4
CC(=O)OC[C@H]1O[C@@H]([S-])[C@H](OC(C)=O)[C@@H](OC(C)=O)[C@@H]1OC(C)=O.CCP(CC)CC.[Au+],resazurin,,1.58
COc1ccnc(Nc2ccc3ncnc(Nc4cccc(C(F)(F)F)c4)c3c2)c1,MTT,24 h,6.62
CCCCCCCCCCCC(=O)Oc1c(C)c(O)c(C(=O)/C=C/c2ccccc2)c(OC)c1C,SRB,72 h,> 50
CC(C)=CCc1c(O)c(CC=C(C)C)c2oc3c(O)ccc(O)c3c(=O)c2c1O,,48 h,17.1
Cc1nc(Nc2ncc(C(=O)Nc3c(C)cccc3Cl)s2)cc(N2CCN(CCO)CC2)n1,MTT,24 h,25
CC(=O)O[C@H]1C(=O)[C@@]2(C)[C@H]([C@H](OC(=O)c3ccccc3)[C@]3(O)C[C@H](OC(=O)[C@H](O)[C@@H](NC(=O)c4ccccc4)c4ccccc4)C(C)=C1C3(C)C)[C@]1(OC(C)=O)CO[C@@H]1C[C@@H]2O,MTT,48 h,1.38
CN(C)c1ccc2cc(C(=O)N[C@@H](CCCNC(=N)CCl)C(=O)NCc3ccccc3)ccc2c1,,48 h,7
CCn1c(-c2nnc(NC(=O)c3cc4c([nH]c5ccccc54)c(-c4cc(OC)c(OC)c(OC)c4)n3)s2)cc2ccccc21,MTT,72 h,8.66
C[C@@H]1C[C@@H](c2ccc(Br)cc2)c2c(cc3ccccn23)C(=O)O1 (racemic),resazurin,72 h,22
FC(F)(F)c1cccc(Nc2ncnc3ccc(-c4ccc5c(c4)OCO5)cc23)c1,MTT,24 h,7.24
Cc1cc(NS(=O)(=O)c2ccc(NC(=O)COc3ccc(C(C)(C)c4ccccc4)cc3)cc2)nc(C)n1,MTT,72 h,38.9
O=C(Nc1nnc(-c2cc3ccccc3[nH]2)s1)c1cc2c([nH]c3ccccc32)c(-c2ccc(Cl)cc2)n1,MTT,72 h,4.45
O=C(C=C[c-]1cccc1)c1sccc1Br.[Fe+2].c1cc[cH-]c1,MTT,72 h,6.59
COc1cc(-c2nc(C(=O)Nc3nnc(-c4cc5ccccc5n4C)s3)cc3c2[nH]c2ccccc23)cc(OC)c1OC,MTT,72 h,7.23
COc1c(C)c(OS(=O)(=O)c2ccc3ccccc3c2)c(C)c(OS(=O)(=O)c2ccc3ccccc3c2)c1C(=O)/C=C/c1ccccc1,SRB,72 h,> 50
COc1cccc2c1C(=O)c1c(O)c3c(c(O)c1C2=O)C[C@@](O)(C(=O)CO)C[C@@H]3O[C@H]1C[C@H](N)[C@H](O)[C@H](C)O1,SRB,,0.45
O=C(c1cc(Cc2n[nH]c(=O)c3ccccc23)ccc1F)N1CCN(C(=O)C2CC2)CC1,MTT,48 h,246
C[C@@H]1C[C@H](c2cccc(Cl)c2)c2c(cc3ccccn23)C(=O)O1 (racemic),resazurin,72 h,36
COC1=C2C[C@@H](C)C[C@H](OC)[C@H](O)[C@@H](C)/C=C(\C)[C@H](OC(N)=O)[C@@H](OC)/C=C\C=C(/C)C(=O)NC(=CC1=O)C2=O,MTT,,0.065
CCn1c(-c2nnc(NC(=O)c3cc4c([nH]c5ccccc54)c(-c4ccc(OC)cc4)n3)s2)cc2ccccc21,MTT,72 h,9.39
COc1ccc(Br)cc1/C=C/C(=O)c1ccc(NC(C)=O)cc1,MTT,72 h,9.5
CC(=O)O[C@H]1C(=O)[C@@]2(C)[C@H]([C@H](OC(=O)c3ccccc3)[C@]3(O)C[C@H](OC(=O)[C@H](O)[C@@H](NC(=O)c4ccccc4)c4ccccc4)C(C)=C1C3(C)C)[C@]1(OC(C)=O)CO[C@@H]1C[C@@H]2O,,72 h,0.0051
FC(F)(F)c1cccc(Nc2ncnc3ccc(-c4ccc(Cl)cc4)cc23)c1,MTT,24 h,11.4
O=C(CSc1nc2ccc(N=Cc3ccc(Sc4nnnn4-c4ccccc4)o3)cc2s1)N1CCOCC1,MTT,72 h,48.6
Cc1ccc2nc(-c3ccc(Cl)cc3)n(Cc3ccccc3)c2c1,MTT,,2.39
CC(C)C(=O)Nc1ccc([N+](=O)[O-])c(C(F)(F)F)c1,CCK-8,48 h,> 50
COc1cccc2c1C(=O)c1c(O)c3c(c(O)c1C2=O)C[C@@](O)(C(=O)CO)C[C@@H]3O[C@H]1C[C@H](N)[C@H](O)[C@H](C)O1,resazurin,72 h,0.383
Oc1ccc(Br)cc1-c1nc2ccccc2[nH]1,MTT,48 h,12.8
FC(F)(F)c1cccc(Nc2ncnc3ccc(Nc4ccccc4)cc23)c1,MTT,24 h,15.5
COc1cc([C@H]2C[C@@H](C)OC(=O)c3cc4ccccn4c32)cc(OC)c1OC (racemic),resazurin,72 h,> 100
CC(=O)O[C@@]12CO[C@@H]1C[C@H](O)[C@@]1(C)C(=O)[C@H](O)C3=C(C)[C@@H](OC(=O)[C@H](O)[C@@H](NC(=O)OC(C)(C)C)c4ccccc4)C[C@@](O)([C@@H](OC(=O)c4ccccc4)[C@H]21)C3(C)C,resazurin,72 h,0.02
Clc1ccccc1-c1nc2ccccc2[nH]1,MTT,48 h,50.3
Oc1cccc(-c2ccc3ncnc(Nc4cccc(C(F)(F)F)c4)c3c2)c1,MTT,24 h,14
COc1ccc(-c2nc3ccccc3[nH]2)cc1OC,MTT,48 h,50.1
O=Cc1ccc(-c2ccc3ncnc(Nc4cccc(C(F)(F)F)c4)c3c2)cc1,MTT,24 h,8.67
COc1cccc2c1C(=O)c1c(O)c3c(c(O)c1C2=O)C[C@@](O)(C(=O)CO)C[C@@H]3O[C@H]1C[C@H](N)[C@H](O)[C@H](C)O1,MTT,,6.75
COc1ccc(/C=C/C(=O)c2cc(Br)ccc(=O)c2O)cc1,MTT,72 h,26.1
CC(C)C[C@H](NC(=O)[C@H](Cc1ccccc1)NC(=O)c1cnccn1)B(O)O,ATP luminescence,,0.013
